# Experimental data published in ChEMBL document CHEMBL4513216, “Probing the Open Global Health Chemical Diversity Library for Multistage-Active Starting Points for Next-Generation Antimalarials” (ACS Infect Dis, 2020).
# Experiment: Toxicity liver stage against HepG2, at 10uM
# Assay type: cell-based
# Parameters: test concentration 10 uM, cell line HepG2-A16-CD81EGFP
# Details: human, HepG2-A16-CD81EGFP cells; read-out: INHIBITION
# Procedure, shortened: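 Uninfected HepG2-A16-CD81EGFP cells, 3 × 10^3 per well, 1536-well, plated on prespotted compound at 10 μM final, parasite-free screening media added to match infected plates; puromycin 10 μM positive, DMSO 0.5% negative; run in parallel with 48 h PbLuc assay at 37 °C, 5% CO2; viability by CellTiter-Glo luminescence, normalized to controls.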
row,SMILES,cytotoxicity at 10 µM [%]
1,F[C@@H]1CN(Cc2cccnc2)C[C@@H]1OCc1nc2ccccc2[nH]1,5.22
2,COCCN1C[C@H]2CN(Cc3cccc(OC)c3)CCN2C1=O,7.91
3,O=C(O)CCn1ccc2cc(Br)ccc21,10.7
4,COC(=O)[C@H](CCSC)NC(=O)Cn1ccc2c(Cl)cccc21,2.17
5,COc1cc(C2SC(C)=Nc3c2c(=O)[nH]n3C2CCCC2)ccc1O (stereo not drawn),3.54
6,O=C(CC1CCCC1)Nc1ccc(-n2cc(Br)cn2)nc1,-51.2
7,Cc1cc(C)nc(N2CCC(C(=O)Nc3n[nH]c(C(C)C)n3)CC2)n1,4.07
8,COC(CNC(=O)C1CCCC1)c1ccc(C)s1 (stereo not drawn),4.45
9,COc1ccc(C(=O)N2CCCC3(CCCC(=O)N3C)C2)cc1 (stereo not drawn),-10.1
10,Cc1cc(C(=O)N2C[C@@H]3CCCO[C@@H]3[C@H](N(C)C(C)C)C2)c(C)[nH]1,10.2
11,Cc1noc(C[C@@H]2COC[C@H]3CN(S(=O)(=O)C4CC4)C[C@@H]23)n1,8.37
12,CCS(=O)(=O)N1CCC2(CC1)CC[C@@]1(C(=O)NC)CN(C(C)=O)C[C@@H]21,6.1
13,O=C([C@H]1C[C@H]2[C@H](CCN2Cc2cccs2)O1)N1CCOCC1,0.582
14,COCCNC(=O)[C@@H]1CN(c2cc(OC)ncn2)C[C@H]2OCC[C@H]21,-3.06
15,c1cc(-c2ccc3c(c2)CCC32CCN(c3nncs3)CC2)co1,-2.07
16,Cc1noc([C@@H]2CC[C@@H]3[C@@H](CCN3S(=O)(=O)c3ccccc3)O2)n1,2.43
17,COCCC(=O)NCc1ccc(-c2ccccc2C(=O)O)nc1,2.28
18,Cn1nccc1CCC(=O)NC1CCCN(c2ccccn2)C1 (stereo not drawn),4.18
19,CN(C)C(=O)c1c[nH]nc1C1CCN(S(=O)(=O)c2ccc(Cl)cc2)CC1,-4.9
20,Oc1nc(N2CCCC2)nc2c1CCN(Cc1cccnc1)CC2,-7.25
21,Cc1ccc(C(=O)N2CCCCC2c2[nH]ncc2S(C)(=O)=O)cn1 (stereo not drawn),-6.72
22,COc1ccccc1CN1CC[C@H]2[C@@H](C1)[C@H](c1ccsc1)CN2C(C)=O,-12.4

row,SMILES,cytotoxicity at 10 µM [%]
1,CCOc1nnc(CN(CC)CC(=O)NC(C)(C)C)s1,-13.7
2,COCCN(Cc1ccccc1)C(=O)c1csc(-c2nnc[nH]2)n1,4.9
3,Cn1ccnc(Nc2ccc3c(c2)CCN3C(=O)c2cccnc2)c1=O,-55
4,FC(F)(F)CN1CCC(CNc2nc3ccccc3o2)C1 (stereo not drawn),2.7
5,CC(C#N)CN(C)Cc1ccc(Cl)c2cccnc12 (stereo not drawn),-40.4
6,CCC(CC)c1cc(C(=O)N2CCN(C(C)C(N)=O)CC2)on1 (stereo not drawn),5.82
7,O=C(CC1CCCO1)NS(=O)(=O)Cc1cc(-c2ccccc2)no1 (stereo not drawn),9.95
8,COC(=O)c1ccc(NCc2csc(C)n2)cc1Cl,-5.08
9,Cc1cc(Cl)ccc1NCC(=O)Nc1cc(C(C)(C)C)no1,0.521
10,COc1ccc(C2(NCc3noc(C4CC4)n3)CCOCC2)cc1,-6.44
11,O=C(NCC1CCS(=O)(=O)C1)c1cccc(CN2CCCC2)c1 (stereo not drawn),-0.986
12,CC(=O)N1CCN(C(=O)CN(C)c2ccc(Cl)cn2)CC1,1.79
13,CN(CC(=O)N1CCN(CC(C)(C)O)CC1)c1ccc(Cl)cn1,-2.87
14,CCCc1noc(CN2CCC(NC(=O)c3ccc(C)s3)CC2)n1,-5.32
15,COc1ccc(N2CCCN(C(=O)Cc3csc(C)n3)CC2)cc1,3.91
16,Cc1ncc(CNC2CCc3nc(C(C)C)nn3C2)s1 (stereo not drawn),3.97
17,CCn1ccnc1CN1CCN(CCc2ccncc2)CC1C (stereo not drawn),-3.04
18,Cc1ccc(-c2nc(CN3CCn4c(nnc4C4CC4)C3)no2)cc1,-1.99
19,CCOc1ccc(CN(C)C2CCN(c3cc(C)nn3C)C2=O)cc1 (stereo not drawn),1.66
20,CC(C)CCN1CCN(C(=O)c2cnccn2)CC1,0.365
21,Cc1n[nH]cc1CNCC(c1cccc(F)c1)N(C)C (stereo not drawn),-0.0972
22,CC(C)N(CCNC(=O)c1n[nH]c2ccccc12)C(C)C,-42.8

row,SMILES,cytotoxicity at 10 µM [%]
1,Cc1nn(C)c(Cl)c1C1CCCN1Cc1cn2ccsc2n1 (stereo not drawn),-44.5
2,Cn1cc(CN2C[C@@H]3CN(C(=O)c4cccn4C)CCO[C@@H]3C2)cn1,-110
3,CCS(=O)(=O)N1CCC2(CC1)c1ncc(-c3cccnc3)n1CCN2C,-103
4,C[C@H]1C[C@@H]2CCN(C(=O)c3cccn3C)C[C@H]2O1,10.1
5,O=C(c1ccco1)N1CC[C@H]2[C@H]1CCN2CC1CCOCC1,5.12
6,CNc1cc(-c2ccncc2)ncn1,-13.9
7,COc1ccc2c(c1)[C@@H](CCNC(C)=O)CC(C)(C)O2,-6.33
8,Cc1sc2ncc(-c3ccnc(NC4CCN(C)CC4)n3)c(=O)n2c1C,-7.75
9,Fc1cccc(-n2nc(C3CC3)nc2CCn2cnnn2)c1,-0.174
10,O=C(Cn1cccn1)N(CCO)CCSc1ccc(Cl)cc1,0.513
11,Cc1nc(N[C@H]2COC[C@@H]2N2CCCCC2)c2c(C)nn(C)c2n1,-1.21
12,CN(Cc1cc(-c2cccnc2)no1)C(=O)c1cccn1C,-1.1
13,CN(C)CCCn1ccnc1C1CCN(C(=O)Cc2cccnc2)CC1,4.77
14,CCOc1ccc2nc(CN3CCOC(CN)C3)ccc2c1 (stereo not drawn),-3.54
15,CC(Cc1cn(CCc2nc(N)cc(O)n2)nn1)c1ccccc1 (stereo not drawn),-5.58
16,Cc1ccc(CN2CCN(c3cc(NCCO)ncn3)CC2CCO)o1 (stereo not drawn),7.11
17,O=C(CCN1CCOC(C(F)(F)F)C1)NCc1ccccc1Cl (stereo not drawn),-3.13
18,NC(=O)CCC1CCCN(c2ncnc3c2Cc2ccccc2OC3)C1 (stereo not drawn),0.721
19,CCn1cc(N)c(-c2nnc3n2CCC3)n1,-12.1
20,COc1ccc(CNCc2cn(C)nc2C)cc1,-1.42
21,CN(CC(C)(C)O)C1CCCN(Cc2noc(C3CC3)n2)C1 (stereo not drawn),0.85
22,Cc1cc(CN2CCN(C(=O)NCc3csc(C)n3)CC2)on1,-2.95

row,SMILES,cytotoxicity at 10 µM [%]
1,Cc1nc(CN2CCN(CCOc3ccc(C(C)C)c(C)c3)CC2)no1,-11.2
2,Cc1cnn(C2CCCN(C(=O)c3ccc(N4CCCC4)nn3)C2)c1 (stereo not drawn),-2.38
3,Cc1cc(C(=O)N2CCOC(c3nc(C(C)C)n[nH]3)C2)no1 (stereo not drawn),-5.13
4,COCc1nc(C(=O)N2CCCC(n3nc(C)cc3C)C2)cs1 (stereo not drawn),-8.57
5,CC(Cn1cccn1)NCc1nc(-c2ccccc2Cl)no1 (stereo not drawn),-3.56
6,O=C(CCc1ccsc1)N1CCC(Nc2cccnn2)CC1,-4.71
7,CC(=O)NCC1CCN(C(=O)NCCOc2ccc3c(c2)CCC3)CC1,-5.31
8,CC(C)c1nn(C)c(N2CCOCC2)c1CNCCC(=O)N(C)C,-16.5
9,Cc1nc(CN2CCCN(C(=O)c3cccnc3O)CC2)cs1,-8.51
10,Cc1nc2n(n1)CC(NCc1nc(-c3cccnc3)no1)CC2 (stereo not drawn),-3.44
11,CC(NC(=O)CNCCn1cccn1)c1ccc2c(c1)OCCO2 (stereo not drawn),-13
12,Cc1nn(C)c(C)c1C1CCCN1C(=O)c1ccc(NC2CC2)nc1 (stereo not drawn),-2.85
13,Cc1nc(C2CCCN2Cc2nc(C)c(C)o2)no1 (stereo not drawn),-2.53
14,c1nc2n(n1)CC(NCc1csc(-c3ccsc3)n1)CC2 (stereo not drawn),3.79
15,COCc1nc(C(=O)NS(=O)(=O)c2cc(F)ccc2F)cs1,-2.22
16,Cc1ccc(C(=O)N2CCN(C(=O)NC(C)Cn3ccnc3)CC2)o1 (stereo not drawn),-1.47
17,O=C(CSc1ccccc1Cl)NS(=O)(=O)c1ccc2c(c1)OCCO2,-10.7
18,Cn1ncc2c(=O)[nH]c(CN3CCCC3c3cccs3)nc21 (stereo not drawn),-4.43
19,Cc1nccn1CC1CCCN1S(=O)(=O)Cc1ccon1 (stereo not drawn),-9.57
20,CN1CCN(C(=O)c2cnc3c(cnn3C3CCCC3)c2)CC1,-14.6
21,Cc1cnn(CCC(=O)N2CCC(Nc3cccnn3)CC2)c1,-8.11
22,COc1ccccc1OCC(=O)NS(=O)(=O)c1ccc(C)s1,-12.7

row,SMILES,cytotoxicity at 10 µM [%]
1,COc1cccc(CN2C[C@@H]3CC[C@@](O)(c4ccccn4)[C@@H]3C2)c1OC,-9.94
2,CC(N)Cc1ccccc1Sc1ccccc1 (stereo not drawn),5.41
3,Cc1nc(O)cc(C2CCN(Cc3cccc(F)c3F)C2)n1 (stereo not drawn),-1.19
4,CC1CCN(C(=O)[C@H]2C[C@@H]3CCN(CC4CCOCC4)C[C@@H]3O2)CC1,9.85
5,CNC(=O)CN1CCOCC12CCN(Cc1ccncc1)CC2,3.07
6,O=S(=O)(C1CC1)N1CCC2(CN(c3ccccn3)C2)C1,5.25
7,CS(=O)(=O)CC(=O)N1C[C@H]2CCC[C@@]2(COCc2ccccn2)C1,4.35
8,O=C(N1CCCO1)[C@]12COC[C@H]1CN(Cc1cccnc1)C2,8.25
9,Cc1cccc(CN2C(=O)CCC23CCN(Cc2cccn2C)CC3)n1,5.61
10,Cc1cccc(CN2CCCn3c(nnc3CN3CCCC3=O)C2)n1,2.14
11,CCC(C)(N)c1nc(=O)c(C(C)C)c(C)[nH]1 (stereo not drawn),-6.17
12,c1ccc(CCN2CCn3cc(Cn4cccn4)nc3C2)cc1,-1.98
13,Cc1cnc(N2C[C@@H]3CN(C4CCOC4)CCC[C@]3(C(=O)O)C2)nc1 (stereo partly drawn),-111
14,Cc1cccc(CNC2CCCc3c2cnn3C)c1 (stereo not drawn),-8.77
15,CC(C)Nc1ncnc2c1CCN(Cc1nccn1C)CC2,0.507
16,CN(C)Cc1cncc2c1CCN(Cc1ccoc1)C2,-103
17,CNc1ncc(-c2csc(NC(=O)C[C@H]3COCCN3)n2)cn1,-11.9
18,CCC1=N[C@@]2(CC[C@@H]3CN(CC(C)C)C[C@@H]32)C(=O)N1,4.32
19,COC1C[C@@H]2CN(C(=O)c3[nH]nc4c3CCCC4)C[C@@H]2C1 (stereo partly drawn),0.0252
20,O=C(c1ccccc1)N1C[C@H]2CC[C@@H](C1)N(Cc1cc(F)ccc1Cl)C2,-4.39
